# HTR2A ag – activates the mouse 5-HT2A serotonin receptor; hit rate 0.66% among 360,000; activation, % at 7.6 µM; P35363; CHO-K1 mHTR2A beta-arrestin complementation, luminescence; percent of 30 µM serotonin response;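 active means activation above a run cutoff, the mean activation of all tested compounds plus 3 SD, cut at about 14% in these data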;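 further: 0% = plate median of compound wells and 100% = 30 µM serotonin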
# Target sequence (P35363 whole entry, looked up): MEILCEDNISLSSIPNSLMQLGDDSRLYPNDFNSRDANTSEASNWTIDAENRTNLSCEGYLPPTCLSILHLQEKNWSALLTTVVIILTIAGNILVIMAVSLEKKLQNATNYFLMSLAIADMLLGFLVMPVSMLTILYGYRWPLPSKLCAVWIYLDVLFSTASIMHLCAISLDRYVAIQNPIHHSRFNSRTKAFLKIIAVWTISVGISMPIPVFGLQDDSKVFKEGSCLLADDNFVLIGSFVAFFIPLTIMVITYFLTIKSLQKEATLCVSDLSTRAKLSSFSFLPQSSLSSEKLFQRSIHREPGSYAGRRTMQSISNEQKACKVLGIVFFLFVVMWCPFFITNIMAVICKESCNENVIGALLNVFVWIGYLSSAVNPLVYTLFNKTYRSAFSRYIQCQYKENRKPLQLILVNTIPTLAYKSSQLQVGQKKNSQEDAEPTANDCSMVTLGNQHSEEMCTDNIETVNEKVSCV
# CHRM1 antagonist – blocks human M1 muscarinic receptor; P11229; CHO-K1 hM1, Fluo-8 calcium fluorescence, ACh EC80 antagonist; inhibition, % at 3 µM; hit rate 1.3% among 360,000; AID 588852;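 active means percent inhibition above its own plate's cutoff, namely the mean of that plate's compound wells plus 3 SD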;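 further: peak over basal fluorescence ratio during 140 s after agonist addition; 0% = ACh EC80 plus DMSO and 100% = DMSO alone without agonist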
# TAAR1 antagonist – antagonists of human TAAR1; Q96RJ0; hit rate 1.5% among 360,000; CHO RD-HGA16 TAAR1, Fluo-8 calcium fluorescence, antagonist; inhibition, % at 3 µM;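 active means inhibition above a per-plate cutoff, the mean inhibition of test compounds on that plate plus 3 SD, cut at about 49% in these data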;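 further: 0% = DMSO plus EC80 beta-PEA response and 100% = DMSO alone without agonist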
#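 test system = CHO RD-HGA16 cells bearing hTAAR1 | replication = singlicate | controls = DMSO-only wells and EC80 β-PEA-stimulated wells | reagent = EC80 β-phenethylamine stimulus | read-out basis = percent inhibition of PEA-evoked calcium signal, max/basal emission ratio | schedule = seeding 17-24 h prior, 75-min 37 °C, 30-min RT dye loading | signal = kinetic Fluo-8 calcium fluorescence measurement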
# CHRM1 PAM – human CHRM1 positive allosteric modulation; P11229; CHO-K1 hM1, Fluo-8 calcium fluorescence, ACh EC20; 0% = ACh EC20, 100% = maximal ACh; activation, % at 3 µM; hit rate 0.088% among 360,000; AID 588819; in the data active means activation above about 19%, passing the limit was not always enough
# TAAR1 ag – agonists of human TAAR1; activation, % at 3 µM; hit rate 0.99% among 360,000; CHO RD-HGA16 TAAR1, Fluo-8 calcium fluorescence; vehicle wells 0%, saturating PEA agonist 100%; Q96RJ0;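 active means activation above the mean activation of all test compounds in the run plus 3 SD, cut at about 38% in these data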
#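 Assay system – CHO-derived RD-HGA16 cells with stable Gα16 and human TAAR1 · Compound dosing – one-point dosing at 3 µM (nominal) · Incubation – 17-24 h seeding, 75 min 37 °C dye, 30 min RT · Measured by – kinetic Fluo-8 calcium fluorescence · Control set – DMSO vehicle as 0%, PEA at EC100 as 100% · Repeats – single well for each compound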
# CHRM1 agonist – activates human CHRM1 receptor. P11229. CHO-K1 hM1, Fluo-8 calcium fluorescence, agonist mode; 0% DMSO, 100% acetylcholine EC100. activation, % at 3 µM. hit rate 0.33% among 360,000. AID 588814;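 active means activation above the run's mean compound activation plus 3 SD, cut at about 16% in these data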;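 further: peak over basal fluorescence ratio within a 140 s kinetic read after compound addition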
# TAAR1 ag conf – confirmation of human TAAR1 agonists | shares compounds with TAAR1 ag | CHO RD-HGA16 TAAR1, Fluo-8 calcium fluorescence; scaled: DMSO 0%, maximal phenethylamine 100% | activation, % at 3 µM | hit rate 82% among 2,400 | AID 651783;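 active means activation above a cutoff set at the run's mean compound activation plus 3 SD, cut at about 39% in these data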
# Ga16 nonsel ag – counter-screen for TAAR1 agonists: nonselective agonists in parental cells; CHO-Ga16 parental, Fluo-8 calcium fluorescence; normalized to maximal ATP response, DMSO zero; hit rate 50% among 2,400; activation, % at 3 µM; AID 651787; shares compounds with TAAR1 ag;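 active means activation above the run cutoff, the mean activation over all tested wells plus 3 SD, cut at about 12% in these data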;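 further: 0% = DMSO wells and 100% = maximal ATP response on the peak over basal ratio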
# TAAR1 desensitize – TAAR1 response desensitization, agonist counter-screen; shares compounds with TAAR1 ag; CHO RD-HGA16 hTAAR1, Fluo-8 calcium, beta-PEA response inhibition; inhibition, % at 3 µM; hit rate 46% among 2,400;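 active means inhibition above the run cutoff, the mean inhibition of all test compounds plus 3 SD, cut at about 49% in these data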;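 further: beta-PEA stimulus applied at its EC80; loss of beta-PEA calcium signal after compound pretreatment read as receptor desensitization; 0% = DMSO with beta-PEA at EC80 and 100% = DMSO alone without agonist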
# Ga16 nonsel ant – counter-screen for TAAR1 agonists: nonselective Ga16 antagonists; shares compounds with TAAR1 ag; CHO-Ga16 ATP-induced calcium, Fluo-8 fluorescence; inhibition, % at 3 µM; hit rate 39% among 2,400;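 active means inhibition above the plate's mean compound inhibition plus 3 SD, computed per plate, cut at about 22% in these data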;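 further: 0% = EC80 ATP with DMSO and 100% = DMSO wells without ATP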
# Starred values were filed as active, the others as inactive; . = no result shown. In the library only some 3.9% were active in any assay of this set; here they are far more common.
SMILES,HTR2A ag,CHRM1 antagonist,TAAR1 antagonist,CHRM1 PAM,TAAR1 ag,CHRM1 agonist,TAAR1 ag conf,Ga16 nonsel ag,TAAR1 desensitize,Ga16 nonsel ant
O=C(C1CCCN(S(=O)(=O)c2cccs2)C1)N1CCc2ccccc2C1 (configuration not stated),2.5,-24.7,10.2,3.9,6.6,-0.1,.,.,.,.
O=C(NCCc1ccccc1)c1cc2ncc(Br)cn2n1,-3.0,-38.0,0.7,1.9,47.6*,-2.5,57.1*,1.4,21.9,11.8
CCc1nnc(NC(=O)CCNC(=O)c2ccco2)s1,6.9,-9.6,5.8,9.3,-2.0,0.0,.,.,.,.
O=C(COCC(=O)N/N=C/c1ccc(F)cc1)N/N=C/c1ccc(F)cc1,-1.7,8.9,7.2,-4.3,54.3*,-4.2,66.3*,0.5,42.3,14.1
C[C@H]1CN=C(Nc2ccccc2)N1CC1CCCCCC1,-4.5,0.8,7.9,0.1,12.9,-10.7,.,.,.,.
O=C(NNC(=S)NC(=O)C12CC3CC(CC(C3)C1)C2)c1ccncc1,-14.5,15.4,93.0*,-22.8,155.3*,58.2*,121.7*,102.7*,72.5*,55.3*
COc1cccc(-c2noc(CCC(=O)NCCc3ccccc3)n2)c1,-1.6,-14.0,-0.1,6.1,47.2*,-3.5,66.6*,1.9,23.4,10.7
Fc1ccc(-[n+]2nc(Nc3ccccc3)sc2-c2c(Cl)cccc2Cl)cc1,-9.3,21.7,32.3,-20.4,74.0*,-2.3,88.7*,34.8*,72.8*,29.0*
COc1ccc(NC(=S)N2CCc3ccccc3C2)cc1,-3.3,-0.6,52.8*,-0.8,83.7*,-11.4,93.4*,9.2,31.1,-3.2
CCOc1ccc(NC(=O)C/C(C)=N/NC(=O)COc2ccc(Br)cc2C)cc1,4.9,-14.0,-5.4,7.1,0.1,-1.7,.,.,.,.
CC(C)c1c(C(=O)N/N=C2\CCc3ccccc32)nnn1-c1nonc1N,-2.1,11.0,8.2,-6.0,61.9*,-0.4,53.0*,15.7*,20.6,12.7
CC(C)c1c(C(=O)N/N=C/c2ccc(C(F)(F)F)cc2)nnn1-c1nonc1N,-1.6,-18.4,79.2*,20.6,149.7*,21.0*,120.0*,89.2*,80.4*,39.5*
O=C(Cc1cccc(NC(=O)C2CCCN(C(=O)C3CCCCC3)C2)c1)Nc1cccc(C(=O)N2CCCCC2)c1 (configuration not stated),-2.0,-8.9,-22.5,1.3,10.0,-7.7,.,.,.,.
CC(=O)c1sc2nc(SCC(=O)NCCc3ccccc3)[nH]c(=O)c2c1C,12.4,-7.8,43.3,11.2,89.7*,-0.2,96.8*,19.1*,56.3*,-0.7
Cc1ccc(NS(=O)(=O)c2ccc(C(=O)NCc3ccccn3)cc2)cc1,2.2,8.4,48.4,-1.6,96.0*,28.2*,110.0*,60.3*,54.0*,30.8*
Cc1cc(C)c(C(=O)NCCCN2CCOCC2)c(C)c1,-0.2,-7.8,-0.8,1.1,0.8,-2.7,.,.,.,.
COc1ccc(/C=C/C(=O)NC(=S)NNC(=O)Cc2cccs2)cc1,-0.5,-13.1,27.8,7.0,48.4*,11.1,29.6,18.6*,23.7,25.4*
O=C1C=C(c2ccccc2)C(=O)N1Nc1ccccc1,-1.8,1.1,15.9,10.3,51.3*,1.8,70.2*,47.6*,43.4,35.3*
Cc1ccccc1-n1nnnc1SCC(=O)c1c(N)n(C)c(=O)n(C)c1=O,0.9,0.5,10.8,1.0,92.5*,4.4,130.3*,86.6*,41.5,13.7
CC(O)(C#CCN1CCCCC1)c1ccccc1 (configuration not stated),-1.0,29.7,-4.9,-18.7,2.5,-8.1,.,.,.,.
O=C(NCCc1ccccc1)c1coc(=O)c(Br)c1,0.1,-16.9,80.2*,14.5,87.3*,2.5,94.4*,0.6,79.7*,7.6
CC1(C)CC[C@]2(C(=O)O)CC[C@]3(C)C(=CC[C@@H]4[C@@]5(C)CC[C@H](O[C@@H]6O[C@H](C(=O)O)[C@@H](O)[C@H](O[C@@H]7OC[C@H](O)[C@H](O)[C@H]7O)[C@H]6O)C(C)(C)[C@@H]5CC[C@]43C)[C@@H]2C1,12.9,19.4,109.3*,-8.5,109.2*,1.6,83.9*,66.0*,104.5*,94.8*
COc1cccc(/C=N/Nc2nc(Nc3ccccc3)nc(-n3nc(C)cc3C)n2)c1O,-31.3,23.2,75.6*,-14.2,83.7*,9.0,49.5*,46.6*,76.2*,62.8*
O=C(Nc1cccnc1)c1cc(Br)c(Br)s1,-5.0,1.8,48.4,2.9,91.3*,12.2,74.9*,59.3*,50.3*,23.0*
O=C(Nc1nccs1)c1nc[nH]c1C(=O)N1CCc2ccccc2C1,-0.5,-6.5,81.6*,2.3,81.8*,-4.5,103.0*,3.7,94.0*,8.1
SMILES,HTR2A ag,CHRM1 antagonist,TAAR1 antagonist,CHRM1 PAM,TAAR1 ag,CHRM1 agonist,TAAR1 ag conf,Ga16 nonsel ag,TAAR1 desensitize,Ga16 nonsel ant
COC(=O)[C@]12CCCCC=C1N(Cc1ccc3c(c1)OCO3)C(=O)[C@H](CC(=O)N1CCN(C(=O)C3CC3)CC1)C2,-2.4,.,26.9,.,9.9,.,.,.,.,.
Cc1cc(C)nc(OC(C(=O)O)C(OCC(C)C)(c2ccccc2)c2ccccc2)n1 (configuration not stated),5.3,-14.4,4.3,3.4,108.4*,-3.5,125.0*,74.4*,20.8,8.3
CC1=C(C(=O)OC2CCCCCC2)C(c2ccc(C)o2)C2=C(CCCC2=O)N1 (configuration not stated),-10.2,-5.2,-3.0,10.5,10.4,6.1,.,.,.,.
COc1ccc(OCC(=O)Nc2ccc3c(c2)nc(CCN2CCCCC2)n3C)cc1,-11.0,2.4,-9.5,-1.4,0.3,-5.4,.,.,.,.
OC(COCc1ccccc1)Cn1cnc2ccccc21 (configuration not stated),-2.1,2.2,9.3,6.4,7.5,3.0,.,.,.,.
Cc1ccc(S(=O)(=O)n2nc(OC(=O)c3ccccc3F)cc2N)cc1,5.9,-4.8,17.3,8.5,64.9*,-1.7,73.4*,45.8*,29.6,10.5
Nc1sc2c(c1C(=O)c1ccccc1)CCCC2,2.2,0.8,-8.1,10.0,-0.6,-2.3,.,.,.,.

# Source: PubChem
